# Kir21 inh – blocks the mouse Kir2.1 inward-rectifier potassium channel. P35561. HEK293-Kir2.1, FluxOR thallium flux fluorescence; active compounds read low. B-score at 10 µM. 0.85% of 310,000 active. AID 1672;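 active = fluorescence ratio B-score at or below minus 3 SD of library scores, with starting-brightness B-score within 2 SD, cut at about -4.2 in these data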;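 note: channel flux triggered by added potassium and thallium sulfate stimulus; B-score of peak minus minimum fluorescence over baseline after thallium stimulus; more negative B-score means stronger Kir2.1 block with less thallium influx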
# Target sequence (P35561 whole entry, looked up): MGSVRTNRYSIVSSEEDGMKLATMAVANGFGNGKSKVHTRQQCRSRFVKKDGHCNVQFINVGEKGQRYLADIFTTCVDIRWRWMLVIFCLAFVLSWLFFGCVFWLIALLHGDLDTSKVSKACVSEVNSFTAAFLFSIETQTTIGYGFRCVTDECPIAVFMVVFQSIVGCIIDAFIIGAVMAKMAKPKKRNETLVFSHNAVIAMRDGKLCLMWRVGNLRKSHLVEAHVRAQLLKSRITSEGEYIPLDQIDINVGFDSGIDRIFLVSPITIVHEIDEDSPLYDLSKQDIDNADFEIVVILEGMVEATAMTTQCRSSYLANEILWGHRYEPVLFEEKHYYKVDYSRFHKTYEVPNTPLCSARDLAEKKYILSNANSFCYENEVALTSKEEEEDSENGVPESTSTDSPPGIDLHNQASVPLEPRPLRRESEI
# KCNQ1 inh – blocks the human KCNQ1 potassium channel | P51787 | CHO-K1 KCNQ1, FluxOR thallium flux fluorescence; active compounds read high | B-score at 10 µM | 1.3% of 310,000 active | AID 2642;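 active = compounds whose thallium flux B-score, printed positive for inhibition, exceeds three library SD while starting fluorescence stays within three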;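 note: channel opened by potassium depolarization with thallium stimulus after 20 min compound exposure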
# KCNK9 block – blocks the human KCNK9 two-pore domain potassium channel. Q9NPC2. HEK293 KCNK9, FluxOR thallium flux fluorescence; active compounds read low. B-score at 10 µM. 1.2% of 310,000 active. AID 488922;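 active = ratio B-score over 3 SD below the library mean, with starting fluorescence within 5 SD of its mean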;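 note: negative B-score means less thallium flux so channel inhibition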
# KCNQ1 act – potentiators or activators of human KCNQ1 potassium channel. P51787. CHO-K1 KCNQ1, thallium flux FluxOR fluorescence; active compounds read high. B-score at 10 µM. 0.35% of 310,000 active. AID 2648;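 active = fluorescence ratio B-score, a plate-corrected score, at least three library SD, with initial intensity B-score within 5 SD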
#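 Medium – assay buffer, equal DMSO in all wells · Material – CHO-K1 cell line with stable KCNQ1 potassium channel expression · Signal – kinetic FluxOR thallium fluorescence, 10-s 1-Hz baseline, 110-s post-stimulus read · Compound – single concentration per compound, DMSO matched to controls · Schedule – 37 °C overnight plating, 90-min dark dye load, 20-min compound pretreatment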
# KCNK3 inh – human KCNK3 channel inhibition, primary screen. 0.84% of 340,000 active. O14649. B-score at 10 µM. AID 602410. CHO-KCNK3 thallium flux, FluxOR fluorescence; active compounds read low;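 active = B-score under library mean minus 4 SD, starting fluorescence ratio at most library mean plus 5 SD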;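 note: more negative B-score means stronger inhibition of thallium flux through KCNK3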
# hERG protect – hERG (human) protection from proarrhythmic block | activation (rescue from dofetilide block), less the hit threshold, % at 10 µM | CHO-hERG, FluxOR thallium flux, dofetilide IC70 present | AID 1511 | 0.51% of 310,000 active | Q12809;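 active = activation above the mean of controls blocked by dofetilide plus 5 SD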;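 note: thallium influx through hERG after potassium depolarization seen as dye fluorescence rise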
# KCNK9 inh conf – confirmation of human KCNK9 potassium channel inhibitors; shares compounds with KCNK9 block; HEK293 KCNK9 cells, FluxOR thallium flux fluorescence; inhibition, % at 10 µM; 43% of 4,900 active; AID 492992;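 active = thallium signal inhibited by more than 5 SD of the compound-free buffer control wells, on both duplicate plates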
# Kir2-1 spec – tests whether KCNK9 modulators also affect mouse Kir2.1 | shares compounds with KCNK9 block | Kir2.1 cells, FluxOR thallium flux fluorescence | inhibition, % at 10 µM | 4% of 4,900 active | AID 492993;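 active = thallium signal drop more than 5 SD beyond the mean of the no-compound control wells, seen in both duplicate plates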;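 note: signal is fluorescence rise after thallium addition divided by baseline fluorescence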
# KCNK9 uninduced – second counter-screen for KCNK9 modulators: effect in non-induced cells; shares compounds with KCNK9 block; non-induced KCNK9-HEK293, FluxOR thallium flux; inhibition, % at 10 µM; 40% of 4,900 active;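 active = thallium signal drop beyond 5 SD of the untreated control mean, on both duplicate plates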
# Hits are given with their value; – = inactive; · = no result shown. Hits are enriched below; roughly 3.7% of the tested compounds scored in any of these assays.
SMILES,Kir21 inh,KCNQ1 inh,KCNK9 block,KCNQ1 act,KCNK3 inh,hERG protect,KCNK9 inh conf,Kir2-1 spec,KCNK9 uninduced
Cc1cc(C)c(-c2csc(NC(=O)COC(=O)c3ccc4c(c3)OCO4)n2)c(C)c1,–,–,–,–,–,–,–,–,–
C=CCNC(=O)c1ccc2c(c1)S(=O)(=O)c1ccccc1C2=O,–,–,–,–,–,–,·,·,·
COc1ccc2[nH]c(C(=O)N/N=C/c3ccc(O)cc3O)cc2c1,–,–,–,–,–,–,·,·,·
CCOc1cc(C(=O)N2CCN(C/C=C/c3ccccc3)CC2)cc(OCC)c1OCC,–,–,–,–,–,–,–,–,–
COc1ccccc1CNC(=O)Cn1c(=O)oc2cc(S(=O)(=O)N3CCCC3)ccc21,–,–,–,–,–,–,·,·,·
CC1CCCN(C(=O)N2c3ccccc3Sc3ccccc32)C1 (centres undefined),–,–,-11,–,–,–,52%,–,44%
CC(OC(=O)Cc1ccc(Br)cc1)C(=O)NC1CCCC1 (centres undefined),·,·,·,·,–,·,·,·,·
CCOC(=O)N1CCC(C(=O)NNC(=O)c2ccc(Cl)cc2Cl)CC1,–,–,–,–,–,–,·,·,·
COc1ccc(C(=O)N/N=C/c2ccc(OC)c(CN3CCN(c4ccc(F)cc4)CC3)c2)cc1,–,–,–,–,–,–,–,–,–
O=C1/C(=C\c2c(NCCOCCO)nc3ccccn3c2=O)SC(=S)N1Cc1ccco1,–,–,–,–,–,–,·,·,·
COC(=O)C1=C(C)OC(N)=C(C#N)C1c1ccccc1 (centres undefined),–,–,–,–,–,–,·,·,·
CN(C)c1ccccc1C(=O)N1CCCC(C(=O)c2ccc3ccccc3c2)C1 (centres undefined),–,–,–,–,–,–,–,–,–
CCOC(=O)C1(CCOc2ccccc2)CCN(Cc2ccc(O)cc2)CC1,–,–,–,–,–,–,·,·,·
CCCn1c(C)cc(C(=O)COC(=O)c2ccc(Cl)c(S(=O)(=O)N3CCCC3)c2)c1C,–,–,-18,–,–,–,65%,–,–
C/C(=N\NC(=S)NCc1ccccc1)c1ccc(C(C)(C)C)cc1,–,–,–,–,–,–,–,–,–
CCOc1ccc(Nc2ccnc3cc(Cl)ccc23)cc1,–,–,–,–,–,–,·,·,·
COc1ccc(S(=O)(=O)N(C)C[C@H]2Oc3ccc(NC(=O)Cc4ccccc4)cc3C(=O)N([C@H](C)CO)C[C@@H]2C)cc1,·,·,·,·,–,·,·,·,·
Cc1ccc(NC(=O)Cc2nnc(SCC(=O)NC3=NCCS3)n2C)cc1,–,–,–,–,–,–,·,·,·
CCOC(=O)C1CCN(C(=O)COc2ccc(Br)cc2Br)CC1,–,–,–,–,–,–,·,·,·
CC(=O)c1ccc(OCC(=O)Nc2ccc(N3CCCCC3)cc2)cc1,·,·,·,·,–,·,·,·,·
Cc1csc(CNC(=O)C2CCC(=O)N(CCCc3ccccc3)C2)n1 (centres undefined),–,–,–,–,–,–,·,·,·
Cc1ccc(S(=O)(=O)N(C)C)cc1-n1c(SCC(=O)Nc2ccc(F)cc2)nc2ccccc2c1=O,–,–,-9.7,–,–,–,50%,–,24%
CCc1ccc(N=C2NC(=O)/C(=C/c3ccc(OCC(=O)O)c(OC)c3)S2)cc1,–,–,–,–,–,–,–,–,–
CN(Cc1ccc(C(F)(F)F)cc1)C(=O)c1ccc(Oc2ccccc2)cc1,–,–,–,–,–,–,–,–,25.5%
CCOC(=O)C1CCN(c2c([N+](=O)[O-])c(C(Cl)Cl)nn2-c2ccccc2)CC1,–,–,–,–,–,–,–,–,–
SMILES,Kir21 inh,KCNQ1 inh,KCNK9 block,KCNQ1 act,KCNK3 inh,hERG protect,KCNK9 inh conf,Kir2-1 spec,KCNK9 uninduced
COc1ccc(-c2[nH]ncc2/C=C(/C#N)C(=O)NC2CCCCC2)cc1,–,–,–,–,–,–,–,–,–
COc1ccc(N2Cc3cccc(C(=O)NC(C)CCc4ccco4)c3C2=O)cc1 (centres undefined),–,–,-16,–,-9.9,–,57%,–,34%
O=C(O)c1cnc(-c2ccccc2)nc1Sc1ccc(Cl)cc1Cl,–,–,–,–,–,–,–,–,–
CC(C)(C)c1ccc(N2C(=O)CSC2c2cccnc2)cc1 (centres undefined),–,–,–,–,–,–,·,·,·
COc1ccccc1[C@]1(C)ON(c2ccccc2C(F)(F)F)C1=O,·,·,·,·,–,·,·,·,·
Oc1c(CN2CCOCC2)cc(CN2CCOCC2)c(O)c1CN1CCOCC1,·,·,·,·,–,·,·,·,·
COC(=O)c1c(NC(=O)Cc2ccccc2)sc2c1C(C(=O)OC)CC2 (centres undefined),–,–,–,–,–,–,–,–,–
O=[N+]([O-])c1ccccc1Nc1c2ccccc2nc2ccccc12,–,–,–,–,–,–,·,·,·
CN(C/C=C/C#CC(C)(C)C)Cc1cccc2ccccc12,–,–,–,–,–,–,–,–,–
O=C(CSc1ncc(C(F)(F)F)cc1Cl)N1CCN(S(=O)(=O)c2ccc3ccccc3c2)CC1,–,–,–,–,–,–,–,–,–
O=C(Nc1cccnc1)c1ccc(COc2ccccc2Cl)o1,–,–,–,–,–,–,·,·,·
O=C(OCc1ccccc1Cl)c1ccccc1C(=O)c1ccccc1,–,–,-8.7,–,–,–,–,41%,38%
Cc1ccc2c(CN3CCCCC3)cc(=O)oc2c1C,–,–,–,–,–,–,–,–,–
CCC(=O)c1cn([C@@H](CCC(OC)OC)CC(=O)OC(C)(C)C)cc1CC,–,–,–,–,–,–,·,·,·
O=C(CSc1ccc(Cl)cc1)N1CCN(c2ncc(C(F)(F)F)cc2Cl)CC1,–,–,–,–,–,–,–,–,–
O=C(Nn1c(SCc2ccc(F)cc2)nc2ccsc2c1=O)c1ccccc1,–,–,-11,–,–,–,74%,–,46%
O=C1NC[C@@H](c2ccccc2)OC(=O)[C@H](Cc2ccc(F)cc2)C/C=C\C[C@@H]1CC(=O)N(CCO)Cc1ccccc1,·,·,·,·,–,·,·,·,·
CN1CC=C2C(C#N)=C(N)C(C#N)(C#N)C(c3ccsc3)C2C1 (centres undefined),–,–,–,–,–,–,·,·,·
c1ccc(-c2csc3ncnc(NCc4ccccn4)c23)cc1,–,–,–,–,–,–,·,·,·
CCOc1ccc(N2C(=O)c3cccnc3C2Nc2ccc(C)c(C)c2)cc1 (centres undefined),–,–,–,–,–,–,–,–,–
